Peptide text beside a SMILES is read from it.
Assays:
[1] = target: T1, Gastrin/cholecystokinin type B receptor (Homo sapiens, UniProt P32239); assay: Displacement of [125I]CCK from gastrin receptor isolated from human tumor tissues
T1 sequence (P32239 whole entry): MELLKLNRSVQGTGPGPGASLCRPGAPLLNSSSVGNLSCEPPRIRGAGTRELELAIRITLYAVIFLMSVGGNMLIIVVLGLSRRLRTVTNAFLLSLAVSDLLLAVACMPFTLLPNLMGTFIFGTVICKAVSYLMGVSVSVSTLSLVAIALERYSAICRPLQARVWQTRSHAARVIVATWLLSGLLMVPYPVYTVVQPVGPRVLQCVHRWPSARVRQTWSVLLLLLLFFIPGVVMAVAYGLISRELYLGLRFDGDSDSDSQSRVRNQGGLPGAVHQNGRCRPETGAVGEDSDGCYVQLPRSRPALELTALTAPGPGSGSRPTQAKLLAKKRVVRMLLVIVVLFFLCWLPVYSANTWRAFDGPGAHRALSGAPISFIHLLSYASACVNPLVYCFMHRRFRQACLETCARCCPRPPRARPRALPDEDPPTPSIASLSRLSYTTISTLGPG
Summary of the method: (§1)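 Surgically resected human tumor tissues expressing CCK-1 or gastrin receptors; 125I-CCK incubation medium with increasing amounts of competitor added to generate competitive inhibition curves.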

[2] = target: T2, Cholecystokinin receptor type A (Homo sapiens, UniProt P32238); assay: Displacement of [125I]CCK from CCK1 receptor isolated from human tumor tissues; summary of the method: as §1
T2 sequence (P32238 whole entry): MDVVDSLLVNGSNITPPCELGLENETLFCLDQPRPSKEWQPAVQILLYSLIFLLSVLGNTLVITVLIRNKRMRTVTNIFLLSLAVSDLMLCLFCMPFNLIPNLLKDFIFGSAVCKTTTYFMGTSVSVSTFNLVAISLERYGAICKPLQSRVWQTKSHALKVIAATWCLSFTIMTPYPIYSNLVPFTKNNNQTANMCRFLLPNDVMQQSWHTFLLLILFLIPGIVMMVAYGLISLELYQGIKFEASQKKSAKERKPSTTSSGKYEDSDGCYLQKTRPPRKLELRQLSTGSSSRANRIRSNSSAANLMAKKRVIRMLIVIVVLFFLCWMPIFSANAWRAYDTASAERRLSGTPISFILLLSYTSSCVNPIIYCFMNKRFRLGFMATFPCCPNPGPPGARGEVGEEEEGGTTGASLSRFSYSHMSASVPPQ

[3] = target: T3, Gastrin/cholecystokinin type B receptor (Rattus norvegicus, UniProt P30553); assay: Agonist activity at gastrin receptor in rat AR4-2J cells assessed as intracellular calcium mobilization by fluorescence assay; assay type: functional, cell-based
T3 sequence (P30553 whole entry): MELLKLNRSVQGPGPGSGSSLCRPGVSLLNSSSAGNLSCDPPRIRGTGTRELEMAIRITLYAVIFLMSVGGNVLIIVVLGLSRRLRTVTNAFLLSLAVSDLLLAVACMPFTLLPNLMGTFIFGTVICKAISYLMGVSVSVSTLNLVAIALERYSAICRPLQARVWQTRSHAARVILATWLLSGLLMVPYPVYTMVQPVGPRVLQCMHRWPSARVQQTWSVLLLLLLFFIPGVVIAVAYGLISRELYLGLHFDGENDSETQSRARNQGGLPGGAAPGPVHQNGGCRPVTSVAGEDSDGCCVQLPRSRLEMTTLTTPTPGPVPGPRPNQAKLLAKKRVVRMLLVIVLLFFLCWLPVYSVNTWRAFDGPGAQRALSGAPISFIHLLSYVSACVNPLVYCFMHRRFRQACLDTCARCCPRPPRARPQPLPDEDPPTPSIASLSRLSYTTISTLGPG
Summary of the method: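 AR4-2J cells seeded 50 000/well, cultured 1 day at 37 C, 5% CO2, then loaded with Ca dye in HBSS/20 mM HEPES with 2.5 mM probenecid for 1 h at 37 C. Peptides added as 1:3 serial dilutions in HBSS/HEPES/0.1% BSA/0.05% pluronic acid, diluted 1:6 on addition. Fluorescence (ex 485/em 525 nm) read 4 min at room temperature; Fmax with ionomycin; EC50 from four-parameter fit.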

| Structure (SMILES) | IC50 [1] | IC50 [2] | EC50 [3] |
| --- | --- | --- | --- |
| CSCC[C@H](NC(=O)[C@H](Cc1c[nH]c2ccccc12)NC(=O)CNC(=O)[C@H](Cc1ccc(O)cc1)NC(=O)[C@H](C)NC(=O)[C@@H](CO)NC(=O)[C@@H](CO)NC(=O)CN1CCN(CC(=O)O)CCN(CC(=O)O)CCN(CC(=O)O)CC1)C(=O)N[C@@H](CC(=O)O)C(=O)N[C@@H](Cc1ccccc1)C(N)=O | 0.9 nM | > 700 nM |  |
| CSCC[C@H](NC(=O)[C@H](Cc1c[nH]c2ccccc12)NC(=O)CNC(=O)[C@H](Cc1ccc(O)cc1)NC(=O)[C@H](C)NC(=O)[C@@H](CCC(N)=O)NC(=O)[C@@H](CCC(N)=O)NC(=O)[C@@H](CCC(N)=O)NC(=O)CN1CCN(CC(=O)O)CCN(CC(=O)O)CCN(CC(=O)O)CC1)C(=O)N[C@@H](CC(=O)O)C(=O)N[C@@H](Cc1ccccc1)C(N)=O (HELM PEPTIDE1{[O=C(O)CN1CCN(CC(=O)O)CCN(CC(=O)[*:2])CCN(CC(=O)O)CC1].[dQ].[dQ].[dQ].A.Y.G.W.M.D.F.[am]}$$$$V2.0) | 3.6 nM | > 700 nM | 0.27 nM |
| CSCC[C@H](NC(=O)[C@H](Cc1c[nH]c2ccccc12)NC(=O)CNC(=O)[C@H](Cc1ccc(O)cc1)NC(=O)[C@H](C)NC(=O)[C@@H](CCC(N)=O)NC(=O)[C@@H](CCC(N)=O)NC(=O)[C@@H](CCC(N)=O)NC(=O)[C@@H](CCC(N)=O)NC(=O)[C@@H](CCC(N)=O)NC(=O)[C@@H](CCC(N)=O)NC(=O)CN1CCN(CC(=O)O)CCN(CC(=O)O)CCN(CC(=O)O)CC1)C(=O)N[C@@H](CC(=O)O)C(=O)N[C@@H](Cc1ccccc1)C(N)=O (HELM PEPTIDE1{[O=C(O)CN1CCN(CC(=O)O)CCN(CC(=O)[*:2])CCN(CC(=O)O)CC1].[dQ].[dQ].[dQ].[dQ].[dQ].[dQ].A.Y.G.W.M.D.F.[am]}$$$$V2.0) | 2.4 nM | > 700 nM | 0.41 nM |

More lines, in order of falling IC50 [1], values ahead:

| IC50 [1] | IC50 [2] | Structure (SMILES) | EC50 [3] |
| --- | --- | --- | --- |
| 2.4 nM | > 700 nM | CSCC[C@H](NC(=O)[C@H](Cc1c[nH]c2ccccc12)NC(=O)CNC(=O)[C@H](Cc1ccc(O)cc1)NC(=O)[C@H](C)NC(=O)[C@@H](CCC(N)=O)NC(=O)[C@@H](CCC(N)=O)NC(=O)[C@@H](CCC(N)=O)NC(=O)[C@@H](CCC(N)=O)NC(=O)CN1CCN(CC(=O)O)CCN(CC(=O)O)CCN(CC(=O)O)CC1)C(=O)N[C@@H](CC(=O)O)C(=O)N[C@@H](Cc1ccccc1)C(N)=O |  |
| 1.6 nM | > 700 nM | CCCC[C@H](NC(=O)[C@H](Cc1c[nH]c2ccccc12)NC(=O)CNC(=O)[C@H](Cc1ccc(O)cc1)NC(=O)[C@H](C)NC(=O)[C@@H](CCC(N)=O)NC(=O)[C@@H](CCC(N)=O)NC(=O)[C@@H](CCC(N)=O)NC(=O)CN1CCN(CC(=O)O)CCN(CC(=O)O)CCN(CC(=O)O)CC1)C(=O)N[C@@H](CC(=O)O)C(=O)N[C@@H](Cc1ccccc1)C(N)=O |  |
| 0.8 nM | > 700 nM | CSCC[C@H](NC(=O)[C@H](Cc1c[nH]c2ccccc12)NC(=O)CNC(=O)[C@H](Cc1ccc(O)cc1)NC(=O)[C@H](C)NC(=O)[C@@H](CCC(N)=O)NC(=O)[C@@H](CCC(N)=O)NC(=O)CN1CCN(CC(=O)O)CCN(CC(=O)O)CCN(CC(=O)O)CC1)C(=O)N[C@@H](CC(=O)O)C(=O)N[C@@H](Cc1ccccc1)C(N)=O |  |
| 0.7 nM | > 700 nM | CSCC[C@H](NC(=O)[C@H](Cc1c[nH]c2ccccc12)NC(=O)CNC(=O)[C@H](Cc1ccc(O)cc1)NC(=O)[C@H](C)NC(=O)[C@H](CCC(=O)O)NC(=O)[C@H](CCC(=O)O)NC(=O)[C@H](CCC(=O)O)NC(=O)[C@H](CCC(=O)O)NC(=O)[C@H](CCC(=O)O)NC(=O)[C@H](CCC(=O)O)NC(=O)CN1CCN(CC(=O)O)CCN(CC(=O)O)CCN(CC(=O)O)CC1)C(=O)N[C@@H](CC(=O)O)C(=O)N[C@@H](Cc1ccccc1)C(N)=O |  |
| 0.6 nM | > 700 nM | CSCC[C@H](NC(=O)[C@H](Cc1c[nH]c2ccccc12)NC(=O)CNC(=O)[C@H](Cc1ccc(O)cc1)NC(=O)[C@H](C)NC(=O)[C@@H](CO)NC(=O)[C@@H](CO)NC(=O)[C@@H](CO)NC(=O)CN1CCN(CC(=O)O)CCN(CC(=O)O)CCN(CC(=O)O)CC1)C(=O)N[C@@H](CC(=O)O)C(=O)N[C@@H](Cc1ccccc1)C(N)=O |  |
